The text below walks through data of ChEMBL document CHEMBL1142312, “Anti-Plasmodium activity of tetrazolium salts” (Bioorg Med Chem, 2008).

The nature of data set [1]: Inhibition of glutathione reduction of nitrotetrazolium blue chloride.
For another data set, the system named is Plasmodium falciparum. Nature of the data set: Antimalarial activity against Plasmodium falciparum in LDH reporter assay. It is filed as functional, organism-based. In outline:
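P. falciparum line ItG cultured in O+ human erythrocytes in RPMI-1640 with 10% human serum and 50 μM hypoxanthine. Twofold serial dilutions from 10 mg/mL DMSO stock, 2% hematocrit, 2% parasitemia. Incubated 72 h at 37 °C under 95% N2/3% CO2/2% O2. Parasite LDH assay read at 650 nm after 1 h. IC50 by non-linear regression, mean ± SE of four determinations.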
(In a reporter assay the amount or activity of a reporter protein is the signal.)

In the next data set the test system is CHO. Nature of the data set: (§1) Toxicity in CHO cells. It is filed as cell-based, Cricetulus griseus. The following applies: cho. Put shortly:
(§2)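 CHO cells grown to 50% confluency in RPMI-1640 with 10% fetal calf serum, 25 mM Hepes and gentamicin. Serial dilutions made from a 10 mg/mL DMSO stock; DMSO-only controls. After 48 h, MTT (10 mg/mL in medium) added for 1 h, then DMSO added and absorbance read at 650 nm. IC50 by non-linear regression of dose–response; mean ± SE of four determinations.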

Data set [2] is described as follows: as §1. It counts as cell-based, Cricetulus griseus. As to conditions: Chinese hamster (Cricetulus griseus), CHO cells. Put shortly: as §2
The nature of data set [3]: Ratio of IC50 for CHO cells to IC50 for Plasmodium falciparum. It counts as functional.

Structures are written as SMILES. Where “and” joins values, the source holds several entries; their conditions need not be identical. Identical values can stand only once.

Usually IC50 stands for the midpoint of a concentration-inhibition curve. In data set [1], `CC(=O)Nc1ccc(/C=C/c2ccc(N=C=S)cc2S(=O)(=O)O)c(S(=O)(=O)O)c1` returned an IC50 of 2.7 µM.
Consider `O=[N+]([O-])c1ccc(-[n+]2nc(-c3ccccc3)nn2-c2ccccc2)cc1.[Cl-]`, for which the IC50 in the data set with Plasmodium falciparum was 9.1 µM and 4.5 µM; in the data set on CHO it was 12 µM; in data set [2] it was 16.2 µM. In addition, the “Ratio IC50” value in data set [3] was 1.8 and 2.7.
As for `O=S(=O)(O)c1cc(N=C=S)ccc1/C=C/c1ccc(N=C=S)cc1S(=O)(=O)O`, in data set [1], the IC50 was 31 µM.
As for `Clc1cccc(-[n+]2nc(-c3ccccc3)nn2-c2ccc(OCc3ccccc3)cc2)c1.[Cl-]`, the figures for the IC50 (in the data set on Plasmodium falciparum (Plasmodium falciparum); in data set [2]) were 0.1 µM and 14 µM, respectively. In addition, the “Ratio IC50” value in data set [3] came out at 140.
On the same counts, the results for `COc1cc(-c2nn(-c3ccccc3)[n+](-c3cccc(F)c3)n2)ccc1OCc1ccccc1.[Cl-]` are 3.2 µM, 6.5 µM and 2.
In the case of `Fc1ccccc1-[n+]1nc(-c2ccc(OCc3ccccc3)cc2)nn1-c1ccccc1.[Cl-]`, the IC50 with Plasmodium falciparum (Plasmodium falciparum) amounted to 0.14 µM; in data set [2] it was 8 µM. For the same molecule, the “Ratio IC50” value in data set [3] worked out at 57.1.
For the molecule `Fc1cccc(-[n+]2nc(-c3ccc(OCc4ccccc4)cc3)nn2-c2ccccc2)c1.[Cl-]`, the values for the half-inhibitory concentration (IC50) (with Plasmodium falciparum (Plasmodium falciparum); in data set [2]) were 0.42 µM and 4.3 µM, respectively. In data set [3], the “Ratio IC50” value is listed as 10.2.
On to `[Cl-].c1ccc(-c2nn(-c3ccccc3)[n+](-c3cccc4ccccc34)n2)cc1` [TETRAZOLIUM VIOLET], for which the results for the IC50 (with Plasmodium falciparum (Plasmodium falciparum); in data set [2]) were 0.15 µM and 15 µM, respectively. For the same molecule, the “Ratio IC50” value in data set [3] was 100.
Regarding `Clc1cccc(-c2nn(-c3ccccc3)[n+](-c3ccccc3)n2)c1.[Cl-]`, the IC50 in the data set with Plasmodium falciparum (Plasmodium falciparum) was determined as 0.46 µM; in data set [2], 43 µM. In data set [3], the “Ratio IC50” value is given as 93.5.
The matching figures for `COc1cc(-c2nn(-c3ccccc3)[n+](-c3ccccc3F)n2)ccc1OCc1ccccc1.[Cl-]`: 2.2 µM, 2.7 µM and 1.2.
`O=[N+]([O-])c1ccc(-[n+]2nc(-c3ccc(OCc4ccccc4)cc3)nn2-c2ccccc2)cc1.[Cl-]`: the IC50 in the data set with Plasmodium falciparum (Plasmodium falciparum) was determined as 9 µM; in data set [2], 4.4 µM. Further, the “Ratio IC50” value in data set [3] was found to be 0.5.
Take `COc1cc(-c2nn(-c3ccccc3)[n+](-c3ccccc3)n2)ccc1OCc1ccccc1.[Cl-]`: the IC50 was determined as 0.26 µM in the data set on Plasmodium falciparum (Plasmodium falciparum) and 4.7 µM in data set [2]. Also, the “Ratio IC50” value in data set [3] amounted to 18.1.
Turning to `CCCCCCCCCCCOc1cccc(-c2nn(-c3ccccc3)[n+](-c3ccccc3)n2)c1.[Cl-]`, the IC50 in the data set with Plasmodium falciparum (Plasmodium falciparum) was 2.5 µM; in data set [2], 5 µM. The “Ratio IC50” value in data set [3] is listed as 2.
As to `Clc1cccc(-n2nc(-c3ccc(OCc4ccccc4)cc3)n[n+]2-c2cccc(Cl)c2)c1.[Cl-]`, the IC50 came out at 1.3 µM in the data set on Plasmodium falciparum (Plasmodium falciparum) and 21 µM in data set [2]. In addition, in data set [3], the “Ratio IC50” value worked out at 16.2.
